Screening results deposited in PubChem by several laboratories.
Hsp70 activator: Hsp70 transcriptional activation, primary screen. HeLa Hsp70 promoter luciferase reporter, luminescence; scaled: vehicle 0, proteasome-inhibitor control 100%. activation, % at 10 µM. 0.04% of 200,000 active. AID 1203;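 active = activation above the mean across all tested compounds plus 3 SD, cutoff set per campaign, cut at about 5.5% in these data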;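 also: 100% = MG132 at 30 µM as the positive control and 0% = DMSO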
Rad51 HR inh: Rad51 (human) homologous recombination inhibition; inhibition, % at 10 µM; AID 1385; hRad51 DNA strand exchange, fluorescence dequenching; Q06609; 0.085% of 200,000 active;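 active = inhibition above 40% at the single screening dose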;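 also: 0% = DMSO control wells and 100% = blanks with heterologous ssDNA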
Target sequence (Q06609 whole entry, looked up): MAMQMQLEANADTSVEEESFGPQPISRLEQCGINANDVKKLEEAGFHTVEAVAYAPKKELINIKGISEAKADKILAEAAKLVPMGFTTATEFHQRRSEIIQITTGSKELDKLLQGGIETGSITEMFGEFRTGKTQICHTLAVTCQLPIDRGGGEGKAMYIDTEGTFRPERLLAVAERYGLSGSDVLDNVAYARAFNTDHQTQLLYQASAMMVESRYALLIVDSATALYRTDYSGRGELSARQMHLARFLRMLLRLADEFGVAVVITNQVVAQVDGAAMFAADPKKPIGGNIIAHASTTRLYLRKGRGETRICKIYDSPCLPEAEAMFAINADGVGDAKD
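Test system: preformed human Rad51 ssDNA filaments. Compound dosing: single dose, 10 µM final compound. Incubation: filaments 15 min 37 °C, then compound 30 min. Technique: FRET fluorescence dequenching, excitation 485 nm, emission 520 nm. Read-out basis: percent inhibition from fluorescence, normalised to plate control and blank means. Benchmarks: plate controls and plate blanks.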
FXN GAA850 act: increases GAA850 frataxin promoter reporter activity. activation, % at 6 µM. HEK293 lucGAA850 FXN promoter luciferase reporter, 24 h; percent of 10 µM SAHA response. 0.56% of 360,000 active. AID 540364;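 active = activation above the average of all compounds screened plus 3 SD, cutoff fixed separately per campaign, cut at about 7.5% in these data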;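 also: 0% = DMSO wells and 100% = 10 µM SAHA wells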
ABHD5 PLIN5 PPI: ABHD5-PLIN5 protein interaction inhibition; AID 602281; inhibition, % at 4 µM; 0.78% of 360,000 active; Split G. princeps luciferase complementation, luminescence, 4 h;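 active = inhibition above the mean inhibition across every tested compound plus 3 SD, cut at about 22% in these data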;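 also: 0% = DMSO only wells and the 100% control is not disclosed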
TAG inh: reduces triacylglycerol accumulation in H9c2 cells; 0.66% of 230,000 active; Nile Red lipid (TAG) fluorescence; cells loaded with 200 µM oleic acid; AID 651582; inhibition, % at 12.5 µM;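 active = pattern-corrected inhibition of lipid staining of at least 50% with the nuclear-stain viability signal not falling by more than 50%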;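 also: 0% = DMSO wells and 100% = triacsin C control wells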
HIF act: HIF pathway transcriptional activation. U2OS HRE-luciferase reporter, luminescence; normalized: DMSO 0%, desferrioxamine 100%. activation, % at 7.5 µM (by protocol). 0.32% of 300,000 active;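 active = mean activation of at least 10% of the iron chelator positive control signal, with at least half of replicates also reaching 10%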
* hit, by the source's call; . = no result shown. Rows were chosen to be rich in hits. Some 1.9% of all compounds tested hit in one or more screens of this group.

SMILES	Hsp70 activator	Rad51 HR inh	FXN GAA850 act	ABHD5 PLIN5 PPI	TAG inh	HIF act
O=C(N/N=C\c1c(O)ccc2ccccc12)c1cncc(Br)c1	.	.	-7	3	.	26*
Fc1ccc(/C=N/Nc2cc(N3CCOCC3)ncn2)cc1	.	.	3	-2	35	3
CC(C)c1ccc(/C=C2\SC(=O)N(CC(=O)NC3CCS(=O)(=O)C3)C2=O)cc1 (stereo unspecified)	.	.	2	1	.	.
CCN(CC)c1ccc(N=Cc2ccc([N+](=O)[O-])o2)cc1	0	-9	4	7	52*	1
COc1cccc2sc(N)nc12	.	.	4	9	.	.
COc1cc2ccccc2cc1C(=O)Nc1sc2c(c1C(N)=O)CCN(C(C)C)C2	.	.	1	20	54*	-5
O=C(Nc1ccc(-c2cccc(F)c2)cc1)C1CCCN(Cc2ccccn2)C1 (stereo unspecified)	.	.	0	-3	3	0
O=C(COc1cccc2ccccc12)Nc1ccc(Cl)cc1C(=O)O	.	.	-1	-5	-8	15*
Oc1ccccc1C1Nc2cccc3cccc(c23)N1	0	-4	3	-2	8	0
CSCCC(NC(=O)c1ccccc1)C(=O)OCC(=O)Nc1ccc(C)c(Cl)c1 (stereo unspecified)	0	9	-2	-9	-4	0
CC1(C(=O)NC2CCCCC2)CCC(=O)N1CCOc1ccccc1 (stereo unspecified)	.	.	.	6	.	.
O=C(/C=C/c1cccc([N+](=O)[O-])c1)n1cnc2ccccc21	0	25	5	23*	.	2
COc1cc(OC)c(C(=O)C=Cc2ccc(OC)c(OC)c2)c(OC)c1	.	.	0	20	13	.
O=S1(=O)CC(N2CCN(CCO)CC2)CN1Cc1cn(Cc2ccccc2)nn1 (stereo unspecified)	.	.	.	-5	.	.
COc1cnc(-c2ccccn2)nc1Oc1ccccc1	0	22	0	-2	7	0
COc1ccc(OC)c(NC(=O)COc2ccc(S(=O)(=O)N3CCCC3)cc2)c1	.	.	0	1	.	1
Cc1cc(C)cc(NC(=O)CSc2ccc(-c3ccccn3)nn2)c1	.	.	-5	-1	-12	10*
COc1cc2c(cc1OC)C(c1ccccc1)N(S(C)(=O)=O)CC2 (stereo unspecified)	0	-47	3	2	-2	28*
CCn1c(C)cc(/C=C2/NC(=O)N(Cc3ccccc3F)C2=O)c1C	0	2	3	-4	.	0
Cc1ccc2c(c1)sc[n+]2Cc1ccccc1	1	-3	10*	15	.	4
CC1(NC(=O)C2CCCCC2)CCS(=O)(=O)C1 (stereo unspecified)	0	-5	1	0	-1	1
Cc1ccc(C(=O)N/N=C/c2c(O)ccc3ccccc23)cn1	.	.	-9	14	.	37*
CC(NC(=O)/C(C#N)=C/c1ccco1)c1ccccc1 (stereo unspecified)	.	13	0	0	-3	0
CC(=O)OCCCNc1cc(Sc2ccc(C)cc2)c2nonc2c1[N+](=O)[O-]	0	2	-2	2	.	9.9*
FC(F)(F)c1cc(CCN2CCNC[C@@H]2CC2CCCCC2)cc(C(F)(F)F)c1	.	.	0	-5	137*	.
Cc1ccccc1NC(=O)CSc1ccc(-c2ccccn2)nn1	.	.	0	-2	15	0
CC1CCCN(S(=O)(=O)c2ccc(NC(=O)Cn3nnc(-c4ccccc4F)n3)cc2)C1 (stereo unspecified)	0	-2	-2	22*	.	0
COc1cccc(C(=O)N/N=C(/c2ccccc2)c2ccccn2)c1	0	-4	1	-2	-45	11*
COc1ccc2nc(C)cc(SCC(=O)N/N=C/c3ccc(O)cc3O)c2c1	-1	-12	-1	6	.	22*
COc1ccccc1N(C(=O)CCl)c1cn(C(C)=O)c2ccccc12	.	14	-11	7	74*	-2
